Data published in ChEMBL document CHEMBL3259707, “Design and synthesis of human ABCB1 (P-glycoprotein) inhibitors by peptide coupling of diverse chemical scaffolds on carboxyl and amino termini of (S)-valine-derived thiazole amino acid” (J Med Chem, 2014).

tested on: not listed separately; assay: Retardation factor of the compound using EtOAc-n-hexane at ratio of 1:1 by thin layer chromatography; type: physicochemical; settings: not given

Structure (SMILES) | Rf
COc1ccc(NC(=O)c2csc([C@@H](NC(=O)c3csc([C@@H](NC(=O)OC(C)(C)C)C(C)C)n3)C(C)C)n2)c(OC)c1 | 0.55
COc1cc(NC(=O)c2csc([C@@H](NC(=O)c3cc(OC)c(OC)c(OC)c3)C(C)C)n2)cc(OC)c1OC | 0.4
COc1cc(NC(=O)c2csc([C@@H](NC(=O)c3cc(OC)c(OC)c(OC)c3)C(C)C)n2)cc(OC)c1 | 0.55
CCOC(=O)c1csc([C@@H](NC(=O)c2csc([C@@H](NC(=O)c3cc(OC)c(OC)c(OC)c3)C(C)C)n2)C(C)C)n1 | 0.4
COc1cc2c(cc1OC)C(=O)C(CC1CCN(C(=O)c3csc([C@@H](NC(=O)OC(C)(C)C)C(C)C)n3)CC1)C2 (some centres undefined) | 0.2
COc1cc(NC(=O)c2csc([C@@H](NC(=O)c3csc([C@@H](NC(=O)OC(C)(C)C)C(C)C)n3)C(C)C)n2)cc(OC)c1OC | 0.45

Now from value to compound:

Rf | Structure (SMILES)
0.3 | COc1cc(CNC(=O)c2csc([C@@H](NC(=O)c3cc(OC)c(OC)c(OC)c3)C(C)C)n2)cc(OC)c1OC
0.5 | CCOC(=O)c1csc([C@@H](NC(=O)/C=C/c2ccc(OC)c(OC)c2)C(C)C)n1
0.6 | CCOC(=O)c1csc([C@@H](NC(=O)c2cc(OC)c(OC)c(OC)c2)C(C)C)n1
0.4 | CCOC(=O)c1csc([C@@H](NC(=O)c2cnc3ccccc3c2)C(C)C)n1
0.4 | CCOC(=O)c1csc([C@@H](NC(=O)c2csc([C@@H](NC(=O)c3ccc(OC)c(OC)c3)C(C)C)n2)C(C)C)n1
0.45 | COc1ccc([C@@H](C)NC(=O)c2csc([C@@H](NC(=O)c3cc(OC)c(OC)c(OC)c3)C(C)C)n2)cc1

tested on: not listed separately; assay: Retardation factor of the compound using EtOAc-n-hexane at ratio of 3:2 by thin layer chromatography; type: physicochemical; settings: not given

Structure (SMILES) | Rf
COc1cc(C(=O)N[C@H](c2nc(C(=O)Nc3ccccc3C(=O)c3ccc(F)cc3)cs2)C(C)C)cc(OC)c1OC | 0.4
COc1cc(C(=O)N[C@H](c2nc(C(=O)NCc3ccc(-c4ccccc4)cc3)cs2)C(C)C)cc(OC)c1OC | 0.5

The next lines start with the values.

Rf | Structure (SMILES)
0.5 | COc1cc(C(=O)N[C@H](c2nc(C(=O)Nc3ccc(C(=O)c4ccccc4)cc3)cs2)C(C)C)cc(OC)c1OC
0.5 | COc1cc(C(=O)N[C@H](c2nc(C(=O)NC3Cc4ccccc4C3)cs2)C(C)C)cc(OC)c1OC
0.3 | COc1cc2c(cc1OC)CN(C(=O)c1csc([C@@H](NC(=O)c3cc(OC)c(OC)c(OC)c3)C(C)C)n1)CC2
0.5 | COc1cc(C(=O)N[C@H](c2nc(C(=O)Nc3ccc4c(c3)OCO4)cs2)C(C)C)cc(OC)c1OC

tested on: not listed separately; assay: Retention time of the compound by HPLC analysis; type: physicochemical; settings: not given
Outline: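 Reverse-phase C18 HPLC, isocratic acetonitrile/water 60:40, 1.0 mL/min, UV 254 nm; purity from major-peak area.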

Structure (SMILES) | Retention_time [min]
COc1cc(C(=O)N[C@H](c2nc(C(=O)Nc3ccccc3C(=O)c3ccc(F)cc3)cs2)C(C)C)cc(OC)c1OC | 9.5
COc1cc(C(=O)N[C@H](c2nc(C(=O)NCc3ccc(-c4ccccc4)cc3)cs2)C(C)C)cc(OC)c1OC | 6.3
COc1ccc(NC(=O)c2csc([C@@H](NC(=O)c3csc([C@@H](NC(=O)OC(C)(C)C)C(C)C)n3)C(C)C)n2)c(OC)c1 | 7.6
COc1cc(NC(=O)c2csc([C@@H](NC(=O)c3cc(OC)c(OC)c(OC)c3)C(C)C)n2)cc(OC)c1OC | 3.3
COc1cc(NC(=O)c2csc([C@@H](NC(=O)c3cc(OC)c(OC)c(OC)c3)C(C)C)n2)cc(OC)c1 | 4.3
CCOC(=O)c1csc([C@@H](NC(=O)c2csc([C@@H](NC(=O)c3cc(OC)c(OC)c(OC)c3)C(C)C)n2)C(C)C)n1 | 3.6
COc1cc2c(cc1OC)C(=O)C(CC1CCN(C(=O)c3csc([C@@H](NC(=O)OC(C)(C)C)C(C)C)n3)CC1)C2 (some centres undefined) | 4.7
COc1cc(NC(=O)c2csc([C@@H](NC(=O)c3csc([C@@H](NC(=O)OC(C)(C)C)C(C)C)n3)C(C)C)n2)cc(OC)c1OC | 8

The next lines start with the values.

Retention_time [min] | Structure (SMILES)
6.8 | COc1cc(C(=O)N[C@H](c2nc(C(=O)Nc3ccc(C(=O)c4ccccc4)cc3)cs2)C(C)C)cc(OC)c1OC
4.1 | COc1cc(C(=O)N[C@H](c2nc(C(=O)NC3Cc4ccccc4C3)cs2)C(C)C)cc(OC)c1OC
2.7 | COc1cc(CNC(=O)c2csc([C@@H](NC(=O)c3cc(OC)c(OC)c(OC)c3)C(C)C)n2)cc(OC)c1OC
2.8 | COc1cc2c(cc1OC)CN(C(=O)c1csc([C@@H](NC(=O)c3cc(OC)c(OC)c(OC)c3)C(C)C)n1)CC2
3.5 | COc1cc(C(=O)N[C@H](c2nc(C(=O)Nc3ccc4c(c3)OCO4)cs2)C(C)C)cc(OC)c1OC
3.4 | CCOC(=O)c1csc([C@@H](NC(=O)/C=C/c2ccc(OC)c(OC)c2)C(C)C)n1
3.7 | CCOC(=O)c1csc([C@@H](NC(=O)c2cc(OC)c(OC)c(OC)c2)C(C)C)n1
3.3 | CCOC(=O)c1csc([C@@H](NC(=O)c2cnc3ccccc3c2)C(C)C)n1
3.5 | CCOC(=O)c1csc([C@@H](NC(=O)c2csc([C@@H](NC(=O)c3ccc(OC)c(OC)c3)C(C)C)n2)C(C)C)n1
3.9 | COc1ccc([C@@H](C)NC(=O)c2csc([C@@H](NC(=O)c3cc(OC)c(OC)c(OC)c3)C(C)C)n2)cc1

molecular target: T1, ATP-dependent translocase ABCB1 (Homo sapiens, UniProt P08183); assay: Inhibition of human wild type P-gp expressed in BacMam virus infected human HeLa cells assessed as calcein-AM accumulation at 10 uM after 10 mins by flow cytometry; type: cell-based; settings: not given
T1 sequence (P08183 whole entry): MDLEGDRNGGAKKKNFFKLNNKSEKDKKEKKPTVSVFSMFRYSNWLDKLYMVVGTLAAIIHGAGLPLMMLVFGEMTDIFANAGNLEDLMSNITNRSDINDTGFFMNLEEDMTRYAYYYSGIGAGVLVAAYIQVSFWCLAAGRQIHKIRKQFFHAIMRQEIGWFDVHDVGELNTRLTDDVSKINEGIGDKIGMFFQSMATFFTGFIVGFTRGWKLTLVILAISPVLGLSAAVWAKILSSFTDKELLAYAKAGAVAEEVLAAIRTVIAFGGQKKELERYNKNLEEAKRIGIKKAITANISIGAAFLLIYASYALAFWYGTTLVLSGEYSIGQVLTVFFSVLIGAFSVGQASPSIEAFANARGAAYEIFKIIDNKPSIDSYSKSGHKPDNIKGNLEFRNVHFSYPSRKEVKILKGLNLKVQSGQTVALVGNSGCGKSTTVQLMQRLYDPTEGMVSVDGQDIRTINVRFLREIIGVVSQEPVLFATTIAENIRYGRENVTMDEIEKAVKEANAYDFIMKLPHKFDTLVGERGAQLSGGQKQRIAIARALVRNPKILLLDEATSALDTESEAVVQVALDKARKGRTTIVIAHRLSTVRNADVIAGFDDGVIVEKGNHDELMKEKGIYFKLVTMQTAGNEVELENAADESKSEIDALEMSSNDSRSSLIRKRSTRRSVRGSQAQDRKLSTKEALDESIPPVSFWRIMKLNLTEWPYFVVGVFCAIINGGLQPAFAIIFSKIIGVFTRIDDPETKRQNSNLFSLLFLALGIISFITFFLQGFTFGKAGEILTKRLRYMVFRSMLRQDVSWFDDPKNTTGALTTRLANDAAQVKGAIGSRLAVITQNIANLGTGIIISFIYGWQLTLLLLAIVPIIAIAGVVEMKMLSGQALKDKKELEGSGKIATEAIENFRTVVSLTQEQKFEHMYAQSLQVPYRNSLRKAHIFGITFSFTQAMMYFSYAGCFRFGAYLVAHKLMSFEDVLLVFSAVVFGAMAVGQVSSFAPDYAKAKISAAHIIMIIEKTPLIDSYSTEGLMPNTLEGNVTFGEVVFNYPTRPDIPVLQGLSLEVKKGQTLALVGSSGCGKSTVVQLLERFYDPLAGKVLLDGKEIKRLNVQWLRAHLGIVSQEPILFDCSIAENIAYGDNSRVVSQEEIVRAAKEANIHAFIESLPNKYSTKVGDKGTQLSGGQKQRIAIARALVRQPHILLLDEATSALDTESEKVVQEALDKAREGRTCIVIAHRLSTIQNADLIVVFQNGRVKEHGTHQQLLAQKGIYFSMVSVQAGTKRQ
Outline: (§1)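 HeLa cells transduced with BacMam WT-P-gp (10–15 particles/cell); 10 mM butyric acid added after 3–4 h, grown overnight at 37 °C. Trypsinized cells exposed to compound, then 0.5 μM calcein-AM for 10 min at 37 °C in the dark. […] Two independent experiments in triplicate, ± SD.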

Structure (SMILES) | inhibition (INH) [%]
COc1cc(C(=O)N[C@H](c2nc(C(=O)Nc3ccccc3C(=O)c3ccc(F)cc3)cs2)C(C)C)cc(OC)c1OC | 54
COc1cc(C(=O)N[C@H](c2nc(C(=O)NCc3ccc(-c4ccccc4)cc3)cs2)C(C)C)cc(OC)c1OC | 23
COc1cc(NC(=O)c2csc([C@@H](NC(=O)c3cc(OC)c(OC)c(OC)c3)C(C)C)n2)cc(OC)c1OC | 58
COc1cc(NC(=O)c2csc([C@@H](NC(=O)c3cc(OC)c(OC)c(OC)c3)C(C)C)n2)cc(OC)c1 | 37
CCOC(=O)c1csc([C@@H](NC(=O)c2csc([C@@H](NC(=O)c3cc(OC)c(OC)c(OC)c3)C(C)C)n2)C(C)C)n1 | 55
COc1cc2c(cc1OC)C(=O)C(CC1CCN(C(=O)c3csc([C@@H](NC(=O)OC(C)(C)C)C(C)C)n3)CC1)C2 (some centres undefined) | 15

The next lines start with the values.

inhibition (INH) [%] | Structure (SMILES)
18 | COc1cc(C(=O)N[C@H](c2nc(C(=O)Nc3ccc(C(=O)c4ccccc4)cc3)cs2)C(C)C)cc(OC)c1OC
47 | COc1cc(C(=O)N[C@H](c2nc(C(=O)NC3Cc4ccccc4C3)cs2)C(C)C)cc(OC)c1OC
4 | COc1cc(CNC(=O)c2csc([C@@H](NC(=O)c3cc(OC)c(OC)c(OC)c3)C(C)C)n2)cc(OC)c1OC
16 | COc1cc2c(cc1OC)CN(C(=O)c1csc([C@@H](NC(=O)c3cc(OC)c(OC)c(OC)c3)C(C)C)n1)CC2
40 | COc1cc(C(=O)N[C@H](c2nc(C(=O)Nc3ccc4c(c3)OCO4)cs2)C(C)C)cc(OC)c1OC
11 | CCOC(=O)c1csc([C@@H](NC(=O)/C=C/c2ccc(OC)c(OC)c2)C(C)C)n1
10 | CCOC(=O)c1csc([C@@H](NC(=O)c2cc(OC)c(OC)c(OC)c2)C(C)C)n1
2 | CCOC(=O)c1csc([C@@H](NC(=O)c2cnc3ccccc3c2)C(C)C)n1
24 | COc1ccc([C@@H](C)NC(=O)c2csc([C@@H](NC(=O)c3cc(OC)c(OC)c(OC)c3)C(C)C)n2)cc1

molecular target: T1, ATP-dependent translocase ABCB1; assay: Inhibition of human wild type P-gp expressed in BacMam virus infected human HeLa cells assessed as calcein-AM accumulation after 10 mins by flow cytometry; type: cell-based; settings: not given; outline: as §1

Structure (SMILES) | IC50 [µM]
COc1ccc(NC(=O)c2csc([C@@H](NC(=O)c3csc([C@@H](NC(=O)OC(C)(C)C)C(C)C)n3)C(C)C)n2)c(OC)c1 | 2.5
COc1cc(NC(=O)c2csc([C@@H](NC(=O)c3csc([C@@H](NC(=O)OC(C)(C)C)C(C)C)n3)C(C)C)n2)cc(OC)c1OC | 6.5

Results, then the compound that gave them:

IC50 [µM] | Structure (SMILES)
2 | COc1ccc(C(C)NC(=O)c2csc([C@@H](NC(=O)c3csc([C@@H](NC(=O)OC(C)(C)C)C(C)C)n3)C(C)C)n2)cc1 (some centres undefined)
16 | CCOC(=O)c1csc([C@@H](NC(=O)c2csc([C@@H](NC(=O)c3ccc(OC)c(OC)c3)C(C)C)n2)C(C)C)n1

same assay, conditions: hela

IC50 [µM] | Structure (SMILES)
2 | COc1ccc(CNC(=O)c2csc([C@@H](NC(=O)c3csc([C@@H](NC(=O)OC(C)(C)C)C(C)C)n3)C(C)C)n2)c(OC)c1

same assay, conditions: human, hela, 10 min

inhibition (INH) | Structure (SMILES)
Dose-dependent effect | COc1ccc(NC(=O)c2csc([C@@H](NC(=O)c3csc([C@@H](NC(=O)OC(C)(C)C)C(C)C)n3)C(C)C)n2)c(OC)c1
Dose-dependent effect | CCOC(=O)c1csc([C@@H](NC(=O)c2csc([C@@H](NC(=O)c3ccc(OC)c(OC)c3)C(C)C)n2)C(C)C)n1
Dose-dependent effect | COc1cc(NC(=O)c2csc([C@@H](NC(=O)c3csc([C@@H](NC(=O)OC(C)(C)C)C(C)C)n3)C(C)C)n2)cc(OC)c1OC
